Results published in paper PMC8361981 (Chemistry (Weinheim an Der Bergstrasse, Germany), 2021).

Assays:
[1] = tested on: EV71 BrCr laboratory-adapted strain; experiment: Anti-EV71 assay, BrCr laboratory-adapted strain in RD cells; format: cell-based, Enterovirus A71
Outline: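 Enterovirus A71 BrCr (laboratory-adapted) was grown in rhabdomyosarcoma (RD) cells with test compound. EC50 is the concentration reducing virus-induced cytopathic effect by 50%. CC50 is the 50% loss of viability in compound-treated, uninfected RD cells run in a similar setup. SI = CC50/EC50.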

[2] = Cell viability of compound-treated, uninfected RD cells; format: cell-based; conditions: human, uninfected rhabdomyosarcoma (RD) cells
Outline: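 Compound-treated, uninfected RD cells run in a setup parallel to the EV71 BrCr cytopathic-effect reduction assay in RD cells. CC50 is the concentration giving a 50 % reduction in cell viability. Selectivity index is CC50/EC50.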

[3] = tested on: HIV-1 (NL4.3); experiment: Anti-HIV-1; format: cell-based; conditions: for EC50: Human immunodeficiency virus 1, CD4+ T cell, read-out: EC50 HIV-1/NL4.3
[4] = tested on: HIV-2 (ROD); experiment: Anti-HIV-2; format: cell-based; conditions: Human immunodeficiency virus 2, CD4+ T cell, read-out: EC50 HIV-2/ROD
[5] = Cytotoxicity in MT-4 cells; format: cell-based; conditions: human
Outline: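 Cytostatic read-out alongside the HIV cytopathicity assay. CC50 is the concentration that inhibits CD4 T cell proliferation by 50 %. Selectivity index is CC50/EC50.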

[6] = target: recombinant HIV-1 IIIB gp120 (Human immunodeficiency virus type 1 group M subtype B, UniProt P04578); experiment: Surface plasmon resonance; format: binding
Outline: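 Recombinant HIV-1 IIIB gp120, produced in Chinese hamster ovary cells, was immobilised as a monomer on a sensor chip. Test compound was passed over at 0.1–6.25 μM in two-fold dilution steps. Real-time binding responses were fitted to a 1:1 Langmuir model to obtain affinity and kinetic constants.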

With `CCOC(=O)c1ccc(OCCC2CCN(c3ccc(C)nn3)CC2)cc1` [Pirodavir] the “SI selectivity index (CC50/EC50)” value ([1]; EV71 BrCr in RD cells, Table 3) was over 333, the EC50 ([1]; Enterovirus A, EV71, RD, read-out: EC50 EV71 BrCr) was 0.3 ± 0.1 µM and the CC50 at 3 days [2] was over 100 µM.

For `CN[C@@H]1[C@H](O[C@@H]2OC[C@@H](O)[C@H](O)[C@H]2O)[C@@H](O)[C@H](O[C@H]2c3cc(C)c(C(=O)N[C@H](C)C(=O)O)c(O)c3-c3c(cc4c(c3O)C(=O)c3cc(OC)cc(O)c3C4=O)[C@@H]2O)O[C@@H]1C` [Pradimicin A (PRM‐A), Pradimicin A], the EC50 [3] was 3.3 ± 1.2 µM, the “SI selectivity index (CC50/EC50)” value ([3]; anti-HIV, Table 1) was over 30.3 and the EC50 [4] was 5.9 ± 3.7 µM. The CC50 at 5 days [5] was over 100 µM, the Kd [6] was 6.52 ± 0.11 µM and the kd ([6]; SPR, 1:1 Langmuir model, four replicates, 25 °C) was 12.64±2.92 (10^−3)(1/s). For the same molecule, the “binding to gp120 (in words)” value ([6]; SPR, concentration-dependent) was “binds to gp120” and the kon ([6]; read-out: ka) was 1930 ± 420 M⁻¹ s⁻¹.

In the case of `C[C@H](Cn1cnc2c(N)ncnc21)OCP(=O)(O)O` [Tenofovir (PMPA), Tenofovir], the EC50 [3] is reported as 4.74 µM, the EC50 [4] is reported as 1 µM and the CC50 at 5 days [5] is reported as over 100 µM.
